According to ChEMBL document CHEMBL1275345, “Pyrazolo[1',5':1,6]pyrimido[4,5-d]pyridazin-4(3H)-ones as selective human A(1) adenosine receptor ligands” (Bioorg Med Chem, 2010):
The source made the active and inactive calls. No cut-off for these calls is given here.

Legend:
[1] = target: T1, Adenosine receptor A2b (Homo sapiens) (UniProt P29275); assay: Displacement of [3H]DPCPX from human adenosine A2b receptor expressed in HEK293 cells at 10 uM after 30 mins; assay type: cell-based
T1 sequence (whole entry): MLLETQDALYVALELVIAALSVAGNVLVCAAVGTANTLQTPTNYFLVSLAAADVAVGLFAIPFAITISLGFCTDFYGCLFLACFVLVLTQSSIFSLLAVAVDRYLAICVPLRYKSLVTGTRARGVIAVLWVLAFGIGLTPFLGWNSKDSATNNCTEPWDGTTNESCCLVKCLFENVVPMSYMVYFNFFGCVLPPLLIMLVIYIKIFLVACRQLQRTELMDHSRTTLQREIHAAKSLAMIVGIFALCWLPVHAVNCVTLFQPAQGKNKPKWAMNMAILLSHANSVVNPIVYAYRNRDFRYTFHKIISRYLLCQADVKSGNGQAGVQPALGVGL
How it was run: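 Human A2B receptor expressed in HEK-293 cells, with displacement of [3H]DPCPX. Incubated at 25 °C for 30 min, then filtered and counted by beta scintillation. Reported as Ki (nM) or percentage inhibition at the single test concentration. Means of four independent assays, each run in triplicate.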

[2] = target: T2, Adenosine receptor A3 (Homo sapiens) (UniProt P0DMS8); assay: Displacement of [3H]NECA from human adenosine A3 receptor expressed in HeLa cells at 10 uM after 180 mins; assay type: cell-based
T2 sequence (whole entry): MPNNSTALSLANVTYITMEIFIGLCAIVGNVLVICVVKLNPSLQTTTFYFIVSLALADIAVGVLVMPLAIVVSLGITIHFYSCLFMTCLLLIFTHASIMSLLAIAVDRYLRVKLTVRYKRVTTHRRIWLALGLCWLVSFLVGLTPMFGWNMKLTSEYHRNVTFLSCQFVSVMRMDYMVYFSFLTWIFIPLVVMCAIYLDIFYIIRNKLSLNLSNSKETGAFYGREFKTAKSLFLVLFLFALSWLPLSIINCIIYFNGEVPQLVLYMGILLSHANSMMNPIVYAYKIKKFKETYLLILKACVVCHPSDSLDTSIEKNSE
How it was run: (§1)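 HeLa cells expressing human A3 receptor, with displacement of [3H]NECA. Incubated at 25 °C for 180 min, then filtered and counted by beta scintillation. Ki (nM) or percentage inhibition at the single test concentration. Means of four assays, each in triplicate.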

Adenosine receptor A1 = target: T3, Adenosine receptor A1 (Homo sapiens, UniProt P30542); assay: Displacement of [3H]DPCPX from human adenosine A1 receptor expressed in CHO-A1 cells after 60 mins; assay type: cell-based
T3 sequence (P30542 whole entry): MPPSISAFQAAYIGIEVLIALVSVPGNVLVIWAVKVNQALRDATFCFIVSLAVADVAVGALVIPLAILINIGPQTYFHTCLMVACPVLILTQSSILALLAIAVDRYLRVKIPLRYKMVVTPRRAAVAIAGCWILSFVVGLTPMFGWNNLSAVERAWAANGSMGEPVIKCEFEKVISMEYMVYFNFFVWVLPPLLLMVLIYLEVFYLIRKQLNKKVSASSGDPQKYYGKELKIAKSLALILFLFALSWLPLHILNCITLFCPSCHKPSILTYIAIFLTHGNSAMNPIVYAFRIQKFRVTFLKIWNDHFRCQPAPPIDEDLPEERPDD
How it was run: (§2)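 Competition binding on membranes from CHO cells expressing human A1 receptor, labelled with 2 nM [3H]DPCPX. Non-specific binding defined with (R)-PIA. Incubation at 25 °C for 60 min, then filtration and beta scintillation counting. Result given as Ki (nM) or % inhibition at the single test concentration. Means of four separate assays, each in triplicate.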

Adenosine receptor A2a [3] = target: T4, Adenosine receptor A2a (Homo sapiens, UniProt P29274); assay: Displacement of [3H]ZM241385 from human adenosine A2a receptor expressed in HeLa cells after 30 mins; assay type: cell-based
How it was run: (§3)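 [3H]ZM241385 specific binding in HeLa cells expressing human A2A receptor. Incubation at 25 °C for 30 min, followed by filtration and beta scintillation counting. Output is Ki (nM) or % inhibition at the single test concentration. Values are means of four separate assays, each performed in triplicate.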

Bos taurus = species: Bos taurus; assay: Binding affinity to bovine adenosine A2a receptor at 34 uM
[4] = target: T5, Adenosine receptor A1 (Bos taurus) (UniProt P28190); assay: Binding affinity to bovine adenosine A1 receptor at 34 uM
T5 sequence (whole entry): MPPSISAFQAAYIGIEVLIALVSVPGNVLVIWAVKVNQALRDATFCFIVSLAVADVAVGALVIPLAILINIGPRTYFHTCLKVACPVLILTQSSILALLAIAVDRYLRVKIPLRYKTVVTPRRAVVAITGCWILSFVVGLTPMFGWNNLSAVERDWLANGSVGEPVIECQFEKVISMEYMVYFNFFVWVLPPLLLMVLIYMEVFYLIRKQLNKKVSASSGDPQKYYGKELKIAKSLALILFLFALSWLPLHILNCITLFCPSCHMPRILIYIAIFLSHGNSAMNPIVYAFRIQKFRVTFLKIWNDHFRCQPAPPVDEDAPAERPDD

Adenosine receptor A2b [5] = target: T6, Adenosine receptor A2b (Homo sapiens, UniProt P29275); assay: Binding affinity to human adenosine A2b receptor
T6 sequence (P29275 whole entry): T1 sequence (whole entry)
How it was run: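 Competition binding on human A2B receptors expressed in HEK-293 cells, displacing [3H]DPCPX. Bound radioactivity was separated by filtration and counted by beta scintillation. Values are means of four separate assays, each run in triplicate.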

Adenosine receptor A3 [6] = target: T7, Adenosine receptor A3 (Bos taurus, UniProt Q0VC81); assay: Binding affinity to bovine adenosine A3 receptor
T7 sequence (Q0VC81 whole entry): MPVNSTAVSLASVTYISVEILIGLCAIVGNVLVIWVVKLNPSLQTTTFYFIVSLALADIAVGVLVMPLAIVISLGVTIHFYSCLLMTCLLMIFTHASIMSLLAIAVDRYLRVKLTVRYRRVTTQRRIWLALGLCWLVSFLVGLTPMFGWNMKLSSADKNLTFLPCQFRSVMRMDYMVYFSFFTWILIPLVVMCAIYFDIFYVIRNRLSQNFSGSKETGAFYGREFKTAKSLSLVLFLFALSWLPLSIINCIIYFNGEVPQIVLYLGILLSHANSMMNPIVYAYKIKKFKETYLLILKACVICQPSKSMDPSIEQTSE

[7] = target: cGMP-specific 3',5'-cyclic phosphodiesterase (Homo sapiens) (UniProt O76074); assay: Inhibition of human platelets PDE5 at 2 uM
How it was run: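 PDE5 came from human platelet lysate (10⁹ platelets): the supernatant was fractionated on a Mono-Q ion-exchange column. Activity was measured with a two-step cyclic nucleotide phosphodiesterase procedure. Compounds were tested at a single concentration and the result given as % inhibition.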

Homo sapiens [8] = species: Homo sapiens; assay: Selectivity ratio of Ki for human adenosine A2a receptor to Ki for human A1 receptor
Homo sapiens [9] = species: Homo sapiens; assay: Selectivity ratio of Ki for human adenosine A2b receptor to Ki for human A1 receptor
Adenosine receptor A2b [10] = target: T6, Adenosine receptor A2b; assay: Displacement of [3H]DPCPX from human adenosine A2b receptor expressed in HEK293 cells after 30 mins; assay type: cell-based
[11] = Binding affinity to bovine adenosine A2a receptor; parameters: species or system Bos taurus
Adenosine receptor A2a [12] = target: T4, Adenosine receptor A2a; assay: Displacement of [3H]ZM241385 from human adenosine A2a receptor expressed in HeLa cells at 10 uM after 30 mins; assay type: cell-based; how it was run: as §3
[13] = Binding affinity to human adenosine A2 receptor
Adenosine receptor A3 [14] = target: T8, Adenosine receptor A3 (Homo sapiens, UniProt P0DMS8); assay: Displacement of [3H]NECA from human adenosine A3 receptor expressed in HeLa cells after 180 mins; assay type: cell-based; how it was run: as §1
T8 sequence (P0DMS8 whole entry): T2 sequence (whole entry)

[15] = target: T9, Adenosine receptor A1 (Homo sapiens) (UniProt P30542); assay: Displacement of [3H]DPCPX from human adenosine A1 receptor expressed in CHO-A1 cells at 10 uM after 60 mins; assay type: cell-based; how it was run: as §2
T9 sequence (whole entry): T3 sequence (P30542 whole entry)

T4 sequence (P29274 whole entry): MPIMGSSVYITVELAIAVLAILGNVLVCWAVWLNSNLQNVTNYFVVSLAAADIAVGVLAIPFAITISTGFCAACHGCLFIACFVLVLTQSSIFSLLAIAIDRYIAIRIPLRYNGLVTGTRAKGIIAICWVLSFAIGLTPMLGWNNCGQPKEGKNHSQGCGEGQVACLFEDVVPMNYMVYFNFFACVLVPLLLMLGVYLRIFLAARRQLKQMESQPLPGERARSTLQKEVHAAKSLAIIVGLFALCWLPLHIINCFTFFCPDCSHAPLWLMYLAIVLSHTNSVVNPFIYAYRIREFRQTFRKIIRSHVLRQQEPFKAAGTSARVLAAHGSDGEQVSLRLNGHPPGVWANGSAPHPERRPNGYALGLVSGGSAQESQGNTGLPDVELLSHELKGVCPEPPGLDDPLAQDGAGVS

| inhibition [1] | inhibition [2] | Ki (Adenosine receptor A1) [nM] | Ki (Adenosine receptor A2a [3]) [nM] | inhibition (Adenosine receptor A2a [12]) | SMILES | other results |
| --- | --- | --- | --- | --- | --- | --- |
| inactive | inactive | 71.8 | 2490 | – | CCc1nc2c(=O)n(Cc3ccccc3)nc(-c3ccncc3)c2c2cc(-c3ccccc3)nn12 | – |
| inactive | inactive | 47.4 | 2110 | – | Cc1nc2c(=O)n(Cc3ccccc3)nc(-c3cccnc3)c2c2cc(-c3ccccc3)nn12 | inhibition [7]: 29.7% |
| inactive | inactive | 10.2 | 67.9 | – | O=c1c2ncn3nc(-c4ccccc4)cc3c2c(-c2ccncc2)nn1Cc1ccccc1 | Ratio Ki (Homo sapiens [8]): 7 |
| inactive | inactive | 267 | 572 | – | Cc1nc2c(=S)n(Cc3ccccc3)nc(-c3ccncc3)c2c2cc(-c3ccccc3)nn12 | – |
| inactive | inactive | 28.3 | 772 | – | CCCc1nc2c(=O)n(Cc3ccccc3)nc(-c3ccncc3)c2c2cc(-c3ccccc3)nn12 | – |
| inactive | inactive | 180 | – | < 50% | CCc1nc2c(=O)n(Cc3ccccc3)nc(-c3cccnc3)c2c2cc(-c3ccccc3)nn12 | inhibition [7]: 32.8% |
| inactive | inactive | 43.6 | 501 | – | Cc1nc2c(=O)n(Cc3ccccc3)nc(-c3ccncc3)c2c2cc(-c3ccccc3)nn12 | inhibition [7]: 5.7% |
| inactive | inactive | 192 | 5190 | – | CC(C)c1nc2c(=O)n(Cc3ccccc3)nc(-c3ccncc3)c2c2cc(-c3ccccc3)nn12 | – |
| inactive | inactive | – | – | < 50% | Cc1nc2c(SCc3ccccc3)nnc(-c3ccncc3)c2c2cc(-c3ccccc3)nn12 | inhibition [15]: < 50% |
| inactive | inactive | – | – | inactive | Cc1nc2c(=O)n(Cc3ccccc3)nc(-c3ccc(F)cc3)c2c2cc(-c3ccccc3)nn12 | inhibition [15]: < 50% |

The next lines start with the compound.

| SMILES | inhibition [1] | inhibition [2] | Ki (Adenosine receptor A1) [nM] | Ki (Adenosine receptor A2a [3]) [nM] | inhibition (Adenosine receptor A2a [12]) | other results |
| --- | --- | --- | --- | --- | --- | --- |
| COc1ccc(-c2nc3c(O)nc4ccccc4n3n2)cc1 | – | – | – | – | – | inhibition (Bos taurus): 8.7%; inhibition [4]: 0% |
| COc1ccc(CCCn2ncc3c2nc(N)n2nc(-c4ccco4)nc32)cc1 | – | – | – | – | – | Ki (Adenosine receptor A2b [5]): > 10000 nM; Ki (Adenosine receptor A3 [6]): > 10000 nM |
| Cc1nn(Cc2ccccc2)c(=O)c2ncn3nc(-c4ccsc4)cc3c12 | – | < 50% | 85.3 | 7360 | – | fold change (FC) (Homo sapiens [8]): 90; fold change (FC) (Homo sapiens [9]): 56; Ki (Adenosine receptor A2b [10]): 4650 nM |
| Cc1nc2c(=O)n(Cc3ccccc3)nc(Cl)c2c2cc(-c3ccccc3)nn12 | < 50% | < 50% | 1620 | 3150 | – | – |
| O=c1c(-c2ccccc2)nnc2n(-c3ccccc3)c3ccccc3n12 | – | – | – | – | – | Ki (Adenosine receptor A3 [6]): > 1000 nM; Ki [11]: > 10000 nM |
| O=c1c2ncn3nc(-c4ccccc4)cc3c2c(-c2cccnc2)nn1Cc1ccccc1 | inactive | inactive | 11.4 | 805 | – | Ratio Ki (Homo sapiens [8]): 71 |
| Cc1nn(Cc2ccccc2)c(=O)c2ncn3nc(-c4ccccc4)cc3c12 | – | < 50% | 104 | – | < 50% | Ki (Adenosine receptor A2b [10]): 7560 nM |
| O=C(Cc1cccc2ccccc12)Nc1nc2nn(CCCc3ccccc3)cc2c2nc(-c3ccco3)nn12 | – | – | – | – | – | Ki (Adenosine receptor A3 [6]): 300 nM; Ki [13]: 800 nM |
| Cc1nn(C(C)c2ccccc2)c(=O)c2nc(C)n3nc(-c4ccccc4)cc3c12 (stereo not drawn) | < 50% | – | 3080 | – | < 50% | Ki (Adenosine receptor A3 [14]): 4730 nM |
| Cc1nn(Cc2ccccc2)c(=O)c2nnn3nc(-c4ccccc4)cc3c12 | < 50% | < 50% | – | – | < 50% | inhibition [15]: < 50% |
| CCc1nc2c(=O)n(Cc3ccccc3)nc(-c3cccc(F)c3)c2c2cc(-c3ccsc3)nn12 | inactive | inactive | – | – | inactive | inhibition [15]: < 50% |
